Shown are actives, neighbours in structure and some others; about 1% of the full set was active somewhere.
FXIa inh 1536: factor XIa (human) inhibition. purified FXIa, Boc-Glu-Ala-Arg-AMC fluorogenic substrate. inhibition, % at 5 µM. 220,000 compounds, 0.14% hits. AID 798;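 active = inhibition of at least 40%; inactive = inhibition below 40%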;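 also: fluorescence of freed AMC excited at 355 nm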
hK5 inh: blocks human kallikrein 5 protease activity; recombinant hK5, fluorogenic AMC substrate cleavage; inhibition, % at 5 µM; 210,000 compounds, 0.59% hits; AID 873;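 active = inhibition of 40% or more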
FXIIa inh 1536: factor XIIa (human) inhibition; inhibition, % at 5 µM; purified FXIIa, Boc-QGR-AMC fluorogenic substrate, 2 h; P00748; 220,000 compounds, 0.3% hits; in the data active = inhibition above about 40%
thrombin 1536: thrombin (human) inhibition; P00734; alpha-thrombin, Boc-VPR-AMC fluorogenic substrate cleavage; inhibition, % at 5 µM; 220,000 compounds, 0.26% hits; AID 1046;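 active = inhibition at or above 40%; inactive = inhibition below 40%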
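Material: human alpha-thrombin protein; Also added: Boc-VPR-AMC substrate, 15 µM final; Timing: enzyme reaction carried out at room temperature; Signal: fluorescence, ex 355 nm, em 460 nm; Measure: % inhibition of thrombin; Controls: enzyme without compound as high, wells lacking enzyme as low.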
Each line names hits and unclear results; the compound was inactive in the other large screens.

COc1ccc(C(=O)C2CCCN(Cc3cnc(C)s3)C2)cc1OC (centres undefined)	none (no result: hK5 inh)
C=CCn1c(=O)c(C=Nc2c(OC)cccc2[N+](=O)[O-])c(O)n(CCCC)c1=O	none
Cc1cc(C)[n+](C2C3CC4CC(C3)CC2C4)o1 (centres undefined)	none
COC(=O)c1ccc(C(C(=O)NC2CCCCC2)N(CCN2CCOCC2)C(=O)Cc2cccs2)cc1 (centres undefined)	FXIIa inh 1536 100
O=C(c1cccn2c(=O)c3cc(Br)ccc3nc12)N1CCC2(CC1)OCCO2	FXIa inh 1536 55
CCC12CN3CCN(CC(C3)/C1=N/NC(=O)c1ccncc1)C2	none
O=C(N/N=C/c1c(O)n(CCc2ccccc2)c(=O)[nH]c1=O)c1ccncc1	thrombin 1536 50
COc1ccc(OCC(=O)N2CCN(Cc3ccc(SC)cc3)CC2)cc1	thrombin 1536 49
O=C(NCc1ccccn1)c1ccccc1Cl	hK5 inh 61
CCOC(=O)c1ccc(N=C(c2ccccc2)c2c(O)n(C)c(=O)n(C)c2=O)cc1	hK5 inh 43
Cc1ncc(CN2CCCC(C(=O)c3ccc(C(C)(C)C)cc3)C2)s1 (centres undefined)	FXIIa inh 1536 63
COC(=O)C(O)(c1c(C)[nH]n(-c2ccccc2)c1=O)C(F)(F)F (centres undefined)	hK5 inh 99
NP(=O)(OCC(F)(F)F)Oc1ccc(Cl)cc1 (centres undefined)	none
O=C(c1ccccc1)C1CCCN(Cc2nc(-c3cnccn3)no2)C1 (centres undefined)	none
CN(C)C(=O)Oc1cccc(-c2cn3cc(Cl)ccc3n2)c1	none
CN(C)C(=O)Oc1ccc(-c2cn3cc(Cl)ccc3n2)cc1	hK5 inh 44
Cn1cccc1/C=C1\C(=O)NC(=O)N(Cc2ccccc2Cl)C1=O	FXIa inh 1536 48
O=CC(Cl)P(=O)(N1CCOCC1)N1CCOCC1 (centres undefined)	none
CC(=O)N1CN2CN(C(C)=O)CC(C(=O)c3ccccc3)(C2)C1	hK5 inh 48
CCOP(=O)(Cc1cc(C(=O)CC)c(C)o1)OCC	none
Nc1ccncc1Cl	hK5 inh 41
CCCn1cc(CN2CCCC(C(=O)c3cccc(OC)c3)C2)c(C)n1 (centres undefined)	FXIIa inh 1536 75
O=C(N/N=C/c1c(O)n(CCc2ccc(F)cc2)c(=O)[nH]c1=O)c1ccncc1	none
CC(=O)N1CN2CN(C(C)=O)CC(C(=O)c3ccc([N+](=O)[O-])cc3)(C2)C1	none
O=C(c1cccnc1)C1CCCN(Cc2nc(-c3cnccn3)no2)C1 (centres undefined)	FXIIa inh 1536 41
Nc1cc(Cl)c2nonc2c1[N+](=O)[O-]	none
COC(=O)C(O)(c1c[nH]c2ccccc12)C(F)(F)F (centres undefined)	none
C=CCn1c(O)c(/C(C)=N/N2CCCCCC2)c(=O)[nH]c1=O	none

Compound activity (PubChem)
